Assay results of several laboratories.
Protocols differ between the studies behind these lines.
Mode: inhibitor
rep methyltransferase: Replicase polyprotein 1ab, methyltransferase (rep, Severe acute respiratory syndrome coronavirus 2, UniProt P0DTD1)
rep main protease: Replicase polyprotein 1ab, main protease (rep, Severe acute respiratory syndrome coronavirus 2, UniProt P0DTD1)

O=c1oc2c(O)c(O)cc3c(=O)oc4c(O)c(O)cc1c4c23 — IC50 (rep methyltransferase; enzyme activity): 22.9 µM
COc1cc(Br)cc(C=NN2C(=O)c3ccccc3NC2c2cc(Br)cc(OC)c2O)c1O (stereo not drawn) — IC50 (rep main protease; enzyme activity in cells): > 40 µM
CC(C)(C)OC(=O)NCCc1nnc(S(=O)(=O)Cc2ccc(Cl)cc2Cl)o1 — IC50 (rep main protease; enzyme activity): 4.2 µM
CNC(=O)c1c(NC(=O)c2sc(=S)n(-c3ccc(C)cc3)c2N)sc2c1CCCC2 — IC50 (rep methyltransferase; enzyme activity): 35.7 µM
Cc1c[nH]c2ncc(C(=O)N[C@H]3[C@H](CNc4cc(=O)n5ccccc5n4)CCC34CCC4)cc12 — IC50 (rep main protease; enzyme activity): 32.7 µM
CCN(CC)S(=O)(=O)c1cccc(-n2sc3ccccc3c2=O)c1 — IC50 (rep main protease; enzyme activity): > 20 µM
CC(=O)N1CCN(C(=S)c2ccc(-c3cccc(Cl)c3)o2)CC1 — IC50 (rep methyltransferase; enzyme activity): 108 µM
Cc1ccc(-c2nc(N3CCN(C)CC3)s[n+]2-c2ccccc2)cc1 — IC50 (rep main protease; enzyme activity): 0.534 µM
CC[N+](C)(CC)CCC[n+]1c(-c2ccccc2)c2cc(N)ccc2c2ccc(N)cc21 — IC50 (rep main protease; enzyme activity): > 20 µM
CCOc1nc2cccc(C(=O)OC(C)OC(=O)OC3CCCCC3)c2n1Cc1ccc(-c2ccccc2-c2nn[nH]n2)cc1 (stereo not drawn) — IC50 (rep methyltransferase; enzyme activity): 30 µM
Oc1ccc2ccccc2c1SSc1c(O)ccc2ccccc12 — IC50 (rep main protease; enzyme activity): 0.5 µM
COC(=O)N[C@H](C(=O)N[C@@H](Cc1ccccc1)[C@@H](O)CN(Cc1ccc(-c2ccccn2)cc1)NC(=O)[C@@H](NC(=O)OC)C(C)(C)C)C(C)(C)C — IC50 (rep main protease; enzyme activity in cells): > 60 µM
COc1cc(C[C@@H](C)[C@@H](C)Cc2cc(O)c(OC)c(OC)c2)cc(O)c1OC — IC50 (rep main protease; enzyme activity; FRET): 3.07 µM
[2H]C([2H])([2H])n1ncc2cc(/N=c3\[nH]c(=O)n(Cc4ncn(C)n4)c(=O)n3Cc3cc(F)c(F)cc3F)c(Cl)cc21 — IC50 (rep main protease; enzyme activity; FRET): 3.53 µM
Cc1cccc2c3c(ccc12)C1=C(C(=O)C3=O)[C@@H](C)CO1 — IC50 (Replicase polyprotein 1ab, papain-like protease (rep, Severe acute respiratory syndrome coronavirus 2, UniProt P0DTD1); enzyme activity; FRET; pH 7.5): 33 µM
CCOc1nc2cccc(C(=O)OC(C)OC(=O)OC3CCCCC3)c2n1Cc1ccc(-c2ccccc2-c2nnn[nH]2)cc1 (stereo not drawn) — IC50 (rep methyltransferase; enzyme activity): 41.6 µM
O=[N+]([O-])c1ccc(Sc2cccc[n+]2[O-])c2nonc12 — IC50 (rep main protease; enzyme activity): 0.1 µM
CC(C)C[C@H](NC(=O)OCc1ccccc1)C(=O)N(C)N(C#N)CCC(N)=O — IC50 (rep main protease; enzyme activity): 1.45 µM
CCc1ccc(/C=C/C(=O)Nc2ccc(C(C)=O)cc2)o1 — IC50 (rep main protease; enzyme activity): 5 µM
Cc1cccc(C)c1OCC(=O)N[C@@H](Cc1ccccc1)[C@@H](O)C[C@H](Cc1ccccc1)NC(=O)[C@H](C(C)C)N1CCCNC1=O — IC50 (rep main protease; enzyme activity in cells): > 20 µM
COC(=O)C1=C(C(=O)OC)C(c2ccc(Cl)cc2)c2sc(=O)[nH]c2S1 (stereo not drawn) — IC50 (rep methyltransferase; enzyme activity): 74.9 µM
O=C(O)C(O)Cc1ccc(O)c(O)c1 (stereo not drawn) — IC50 (rep main protease; enzyme activity): 5.71 µM
c1ccc([Se][Se]c2ccccc2)cc1 — IC50 (rep main protease; enzyme activity; FRET): 1.33 µM
Clc1cccc(/C=C/c2nn3c(-c4ccco4)nnc3s2)c1 — IC50 (rep methyltransferase; enzyme activity): 24.3 µM
